Shown are actives, neighbours in structure and some others; about 3.5% of the full set was active somewhere.
Env fusion inh = blocks HIV Env-driven cell-cell fusion | HeLa-JRFL Env/CEM21 cell fusion, luciferase | inhibition, % at 12.3 µM | hit rate 1.1% among 360,000;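 active means mean replicate inhibition score of at least 50 and every replicate individually at or above 50; inconclusive means only one of the two criteria met; inactive means mean below 50 and not all replicates reaching 50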
PGC1a acetyl inh = lowers PGC1a acetylation signal in U2OS cells; AlphaScreen anti-acetyl-lysine; with virally co-expressed GCN5 acetyltransferase; inhibition, % at 15.6 µM; hit rate 0.17% among 350,000;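 active means every replicate shows inhibition of at least 40%; inconclusive means mean inhibition at least 40% but some replicate below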
PglD DTNB = PglD (C. jejuni) enzyme inhibition. purified PglD enzyme, DTNB colorimetric CoA detection. inhibition, % at 12.5 µM. hit rate 0.098% among 360,000; in the data active means inhibition above about 16%, passing the limit was not always enough; inconclusive means no clear call, values can overlap the other calls
DENV2 CPE rescue = protects cells from dengue virus 2 cytopathic effect; hit rate 1.7% among 350,000; CPE inhibition, % at 9.99 µM; DENV2-infected cells, cytopathic effect rescue, plate reader; in the data active means CPE inhibition above about 20%, passing the limit was not always enough; inconclusive means no clear call, values can overlap the other calls; tested in BHK-21 cells
rRNA inh HTS = inhibitors of bacterial rRNA selective over humanized ribosomes | AID 720706 | hit rate 1.6% among 350,000 | GFP signal change (wild-type ribosome), % (concentration not given with the values) | E. coli WT GFP vs humanized-ribosome RFP mutants, fluorescence, 24 h; active compounds read low; DMSO median 0, no signal -100;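 active means significant combined selectivity score with lowered wild-type GFP, culture density cut under 30%, mutant RFP and density less affected; inactive means any of these conditions unmet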
FN deposit inh = fibronectin deposition inhibition; AID 743247; AH1F fibroblasts, Alexa488-fibronectin deposition fluorescence, overnight; hit rate 0.086% among 350,000; inhibition, % at 12.6 µM;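 active means mean inhibition across replicates of 30% or more, regardless of how many single replicates reach that level; inconclusive means mean under 30% yet at least half of replicates reach 30%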
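test system = AH1F fibroblasts assembling fluorescent fibronectin matrix | quantity = 10000 AH1F cells per well | buffer or medium = DMEM plus 2% serum, read in PBS | doses = single dose, pinned | incubation = 1 h cell attachment, overnight exposure to compound and label | detection = fluorescence at 485 nm excitation, 525 nm emission | read-out basis = inhibition from reduced deposited-fibronectin fluorescence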
HepG2 tox = cytotoxic compounds in HepG2 cells; shares compounds with rRNA inh HTS; HepG2 viability, ATP luminescence, 72 h; activity change, negative = cytotoxicity, unspecified at 26 µM; 30 tested, under 10 active; AID 743480;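 active means compounds whose fitted half-maximal signal-loss concentration is at most twice their highest valid dose; inconclusive means flat curve with 30 to 70% signal loss, or poor fit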
AID977621 = wild-type E. coli growth inhibition versus H69 humanized strain – H69 mutant RFP, wild-type GFP, cherry-pick, dose response; shares compounds with rRNA inh HTS; fluorescence, 24 h; activity change, negative = inhibition at 50 µM; 1,900 tested, under 10 active; AID 977621;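 active means Wild-type ribosome reporter drop at least double the humanized mutant ribosome reporter drop, growth loss under a set limit; inconclusive means no clear call, values can overlap the other calls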;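 further: wild-type GFP and H69 mutant RFP strains grown together 50/50 in each well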
AID977628 = E. coli growth inhibition, wild-type GFP versus h24 humanized RFP strain, dose response, h24 mutant RFP vs wild-type GFP, cherry-pick; shares compounds with rRNA inh HTS; E. coli WT GFP strain growth, fluorescence, 24 h; activity change, negative = inhibition at 50 µM; AID 977628; 1,900 tested, under 10 active;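 active means compound lowering the normal-ribosome reporter at least twice as much as the humanized-ribosome reporter, growth loss under a set limit; inconclusive means no clear call, values can overlap the other calls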;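 further: wild-type GFP and h24 humanized RFP strains co-cultured 1 to 1 per well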
Numbers stand for hits; n = inactive; u = inconclusive; x = not tested or not shown.

SMILES	Env fusion inh	PGC1a acetyl inh	PglD DTNB	DENV2 CPE rescue	rRNA inh HTS	FN deposit inh	AID977621	AID977628	others
COC(=O)[C@]12CCCCC=C1N(Cc1ccco1)C(=O)[C@H](CC(=O)N1CCC(c3ccccc3)CC1)C2	n	x	x	n	n	n	x	x
O=C(C[C@H]1C[C@H]2c3cc(NC(=O)c4ccc5c(c4)OCO5)ccc3O[C@H]2[C@@H](CO)O1)NCC1CC1	n	n	n	n	n	n	x	x
O=C(C[C@H]1CC[C@@H]2[C@H](COC[C@@H](O)CN2Cc2cccc(C(F)(F)F)c2)O1)NCc1ccccc1	x	n	n	n	n	n	x	x
CC(=O)c1c(C)nn(CC(O)COc2ccc3c(c2)CCC3)c1C (centres undefined)	x	n	n	x	-22	x	n	x
OCCN(Cc1ccccc1)Cc1ccc(F)c(F)c1	x	n	x	n	-23	x	n	n
C[C@H]1CN([C@@H](C)CO)S(=O)(=O)c2ccc(C3=CCCC3)cc2O[C@@H]1CN(C)C(=O)C1CC1	n	n	x	x	n	n	x	x
C[C@@]12C(=O)N(c3ccc(C(F)(F)F)cc3)C(=O)N1[C@@H]1c3ccccc3OC[C@@H]1[C@H]2c1ccccc1	x	x	n	x	x	x	x	x
c1ccc(-c2nc(-c3cccnc3)cs2)cc1	n	n	n	n	-24	n	u	x
O=C(Cc1c(F)cccc1Cl)Nc1cc(S(=O)(=O)N2CCOCC2)ccc1N1CCCC1	x	n	n	n	n	n	x	x
O=C(CC(c1ccccc1)c1cc(Br)ccc1O)N1CCCC1 (centres undefined)	n	n	x	n	-20.4	n	x	u
CO[C@H]1CN(C)C(=O)c2cc(NC(=O)NC3CCCC3)ccc2OC[C@@H](C)NC[C@H]1C	x	x	x	x	n	n	x	x
Cc1noc(C)c1S(=O)(=O)Nc1cccc2c1O[C@H](CN(C)Cc1ccc(C(=O)O)cc1)[C@@H](C)CN([C@@H](C)CO)C2=O	n	n	n	n	n	x	x	x
CO[C@@H]1CN(C)C(=O)c2ccc(NC(=O)c3ccno3)cc2OC[C@H](C)N(C(=O)C2CCC2)C[C@@H]1C	n	n	n	n	x	x	x	x
O=C(C[C@H]1C[C@@H]2c3cc(NC(=O)c4ccc5c(c4)OCO5)ccc3O[C@@H]2[C@@H](CO)O1)NC1CCCCC1	n	n	n	n	n	x	x	x
CN(C)C(=O)c1cccc(-c2ccc([C@@H]3[C@@H](C#N)N(C(=O)C4CC4)[C@@H]3CO)cc2)c1	x	n	n	n	n	n	x	x
COc1cccc(-c2cnc3c(c2)C(=O)N([C@@H](C)CO)C[C@H](C)[C@@H](CN(C)C(C)=O)O3)c1	n	n	n	n	n	n	x	x
Cc1ccc(S(=O)(=O)Nc2ccccc2C(O)c2ccccc2)cc1 (centres undefined)	n	n	n	n	n	n	x	x
CC(C)(C)N(Cc1ccccc1)C(=O)COC(=O)c1ccc([N+](=O)[O-])o1	x	n	n	u	x	x	x	x
C[C@@H]1CN([C@H](C)CO)C(=O)c2cc(NC(=O)Cn3cnnn3)ccc2O[C@H]1CN(C)C(=O)Nc1ccc(C(F)(F)F)cc1	x	n	n	n	n	x	x	x
COC(=O)c1cccc(CN2C(=O)SC(Nc3ccc(C)cc3)C2=O)c1 (centres undefined)	n	x	x	n	-16.5	n	n	u
C[C@@H]1CN([C@H](C)CO)C(=O)Cc2cc(NS(=O)(=O)c3cccs3)ccc2O[C@@H]1CN(C)C(=O)Nc1cccc2ccccc12	n	n	n	n	n	x	x	x
COc1ccc2c3c(n(C)c2c1)[C@@H](CO)NCC31CN(CC2CC2)C1	n	x	x	u	n	x	x	x
C[C@H]1CN([C@@H](C)CO)C(=O)c2c(c3ccccc3n2C)-c2ccccc2CO[C@@H]1CN(C)C(=O)Nc1ccc(-c2ccccc2)cc1	x	n	x	n	n	n	x	x
Cc1ccn2c(NC3CCCC3)c(-c3ccncc3)nc2c1	n	n	n	n	n	n	x	x
O=C(O)CSCC(=O)N1CCc2c([nH]c3ccccc23)C1C(F)(F)F (centres undefined)	n	n	n	n	n	n	x	x
SMILES	Env fusion inh	PGC1a acetyl inh	PglD DTNB	DENV2 CPE rescue	rRNA inh HTS	FN deposit inh	AID977621	AID977628	others
OC[C@H]1[C@@H](c2ccccc2)C2(CN(Cc3ccccn3)C2)N1Cc1cncnc1	x	n	x	n	n	n	x	x
Cc1cc(C)c(C#N)c(N2CCN(c3ccccc3)CC2)n1	n	48.9	n	n	-26.4	n	x	x	HepG2 tox=n
O=C1c2ccccc2C(=O)N1CCc1c[nH]c2ccccc12	n	n	x	n	-20.7	n	n	x
COCC(=O)Nc1ccc2c(c1)C(=O)N(C)C[C@H](OC)[C@H](C)CN(C)[C@@H](C)CO2	n	n	n	n	n	n	x	x
COc1ccc(-c2cc(C(=O)N3CCCCC3)no2)cc1OC	x	n	n	n	-22.6	x	n	u
O=[N+]([O-])c1ccc(N2CCN(S(=O)(=O)c3ccccc3)CC2)cc1NCC1CCCO1 (centres undefined)	n	x	n	x	x	n	x	x
COc1ccc(NC(=O)Nc2ccc3c(c2)C(=O)N([C@@H](C)CO)C[C@@H](C)[C@@H](CN(C)S(=O)(=O)c2c(C)noc2C)OCCCC[C@@H](C)O3)cc1	n	n	n	n	n	x	x	x
O=C1N[C@@H](Cc2ccccc2)COC(=O)[C@H](Cc2ccc(F)cc2)C/C=C\C[C@H]1CC(=O)N(CCO)Cc1ccccc1	n	n	n	u	-18.8	x	x	u
NC(=O)c1ccsc1NC(=O)COC(=O)CCOc1ccccc1	n	n	n	n	-22.6	n	n	x
Cc1noc(C)c1NC(=O)N(C)C[C@@H]1Oc2ccc(NS(=O)(=O)c3cccs3)cc2C(=O)N([C@H](C)CO)C[C@@H]1C	x	n	n	n	n	x	x	x
C[C@@H](NC(=O)C[C@@H]1CC[C@@H]2[C@H](COC[C@H](O)CN2C(=O)Nc2cccc(F)c2)O1)c1ccccc1	x	n	n	n	-20.6	n	x	u
